target: T1, Stromelysin-1 (Homo sapiens, UniProt P08254); assay: Inhibition activity against recombinant human stromelysin (Matrix metalloprotease-3) (Inactive)
Method in brief: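 Substance P (0.5 mM) cleaved by recombinant human stromelysin (8 μg, 2 units) for 30 min at 37 °C with test compound diluted from 10 mM stock into assay buffer. Reaction stopped with 10 mM EDTA. Substance P 7-11 fragment quantified by RP-8 HPLC. IC50 versus inhibitor-free control, mean of two independent measurements. Ki derived from mean IC50 by Waley's method.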

T1 sequence (P08254 whole entry, the tested form may be a part): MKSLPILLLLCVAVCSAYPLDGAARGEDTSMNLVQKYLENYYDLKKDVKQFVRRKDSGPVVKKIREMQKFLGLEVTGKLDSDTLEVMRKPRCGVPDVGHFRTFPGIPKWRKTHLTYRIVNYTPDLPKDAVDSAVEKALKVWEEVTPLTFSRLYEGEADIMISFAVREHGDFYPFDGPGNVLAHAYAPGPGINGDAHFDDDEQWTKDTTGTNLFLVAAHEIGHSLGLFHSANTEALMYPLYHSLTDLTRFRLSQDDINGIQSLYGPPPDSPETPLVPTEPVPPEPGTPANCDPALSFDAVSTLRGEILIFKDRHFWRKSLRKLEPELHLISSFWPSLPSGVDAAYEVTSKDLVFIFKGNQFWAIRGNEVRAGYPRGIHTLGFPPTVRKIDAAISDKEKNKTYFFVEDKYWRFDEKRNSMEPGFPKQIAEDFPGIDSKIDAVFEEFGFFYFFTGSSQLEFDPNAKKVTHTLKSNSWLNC

| Compound | Ki |
| --- | --- |
| CC(C)CN(CC(=O)NO)S(=O)(=O)c1ccc([N+](=O)[O-])cc1 | Not Active |
| CC(C)CN(CC(=O)NO)S(=O)(=O)c1ccc(S(C)(=O)=O)cc1 | Not Active |
| CC(C)CN(CC(=O)NO)S(=O)(=O)c1ccc(C(C)(C)C)cc1 | Not Active |

target: T1, Stromelysin-1; assay: Inhibition activity against recombinant human stromelysin (Matrix metalloprotease-3)

| Compound | Ki |
| --- | --- |
| CC(C)CN(CC(=O)NO)S(=O)(=O)c1ccc(N(C)C)cc1 | 4.4 µM |
| COc1ccc(S(=O)(=O)N(Cc2ccccc2)C(C(=O)NO)C(C)C)cc1 (stereo not drawn) | 0.092 µM |
| COc1ccc(S(=O)(=O)N(Cc2ccccc2)[C@H](C)C(=O)NO)cc1 | 0.036 µM |
| COc1ccc(S(=O)(=O)N(Cc2ccccc2)[C@@H](C)C(=O)NO)cc1 | 0.141 µM |
| COc1ccc(S(=O)(=O)N(CC(=O)NO)CC2CCCCC2)cc1 | 0.061 µM |
| COc1ccc(S(=O)(=O)N(Cc2ccccc2)C(Cc2ccccc2)C(=O)NO)cc1 (stereo not drawn) | 0.071 µM |
| COc1ccc(S(=O)(=O)N(Cc2ccccc2)C(C)C(=O)NO)cc1 (stereo not drawn) | 0.086 µM |
| COc1ccc(CN(CC(=O)NO)S(=O)(=O)c2ccc(OC)cc2)cc1 | 0.104 µM |
| COc1ccc(S(=O)(=O)N(CC(=O)NO)Cc2ccccc2)cc1 | 0.07 µM |
| COc1ccc(S(=O)(=O)NCC(=O)NO)cc1 | 4.4 µM |
| COc1ccc(S(=O)(=O)N(Cc2ccccc2)[C@H](CC(C)C)C(=O)NO)cc1 | 0.023 µM |
| COc1ccc(S(=O)(=O)N(Cc2ccccc2)[C@H](Cc2ccccc2)C(=O)NO)cc1 | 0.029 µM |
| COc1ccc(S(=O)(=O)N(Cc2ccccc2)[C@@H](C(=O)NO)C(C)C)cc1 | 0.034 µM |
| COc1ccc(S(=O)(=O)N(CC(=O)NO)Cc2ccc3ccccc3n2)cc1 | 0.134 µM |
| COc1ccc(S(=O)(=O)N(CCC(C)C)CC(=O)NO)cc1 | 0.094 µM |

— ChEMBL document CHEMBL1130107, “Discovery of CGS 27023A, a non-peptidic, potent, and orally active stromelysin inhibitor that blocks cartilage degradation in rabbits” (J Med Chem, 1997)
